Assay results from ChEMBL document CHEMBL1687708, “Efficacy of oritavancin in a murine model of Bacillus anthracis spore inhalation anthrax” (Antimicrob Agents Chemother, 2008).
≈ marks a conversion by molar mass, not a printed value.

Key:
[1] = system: Bacillus anthracis; assay: animal or person; details: in Mus musculus, ip
[2] = system: Bacillus anthracis; assay: Antimicrobial activity against Bacillus anthracis infected mouse spore inhalation anthrax model assessed as bacterial load per gram of lung tissue at 30 mg/kg, ip every 12 hrs for 14 days treated 48 hrs postinfection; assay type: functional; details: route intraperitoneal
[3] = system: Bacillus anthracis; assay: Antimicrobial activity against Bacillus anthracis infected mouse spore inhalation anthrax model assessed as bacterial load per gram of lung tissue at 30 mg/kg, ip every 12 hrs for 14 days treated 24 hrs postinfection; assay type: functional; details: route intraperitoneal
[4] = system: Bacillus anthracis; assay: animal or person; details: in Mus musculus, ip; remark: listed apart in the source
[5] = system: Bacillus cereus; assay: Ratio of MIC for Bacillus cereus ATCC 4342 selected after 20 daily cycles of drug selection followed by 5 days of nonselective growth to MIC for Bacillus cereus ATCC 4342; assay type: functional
Summary of the method: (§1)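 B. cereus ATCC 4342 went through stepwise selection for 20 cycles in cation-adjusted Mueller-Hinton broth with doubling drug dilutions. Each cycle was seeded from the previous day's 0.5× MIC wells, in two independent rounds per drug. Selectants showing a fourfold or greater MIC rise were passaged 5 days without drug. Their MICs were then read alongside the parent strain. Oritavancin assays carried 0.002% polysorbate 80 throughout.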

[6] = system: Bacillus anthracis; assay: animal or person; details: in Mus musculus, iv
[7] = system: Bacillus anthracis; assay: Antimicrobial activity against Bacillus anthracis infected mouse spore inhalation anthrax model assessed as bacterial load per gram of lung tissue at 30 mg/kg, ip every 12 hrs for 14 days treated 36 hrs postinfection; assay type: functional; details: route intraperitoneal
[8] = system: Bacillus cereus; assay: Antimicrobial activity against Bacillus cereus ATCC 4342 by broth microdilution method; assay type: functional
Summary of the method: as §1

[9] = system: Bacillus anthracis; assay: animal or person; details: in Mus musculus, ip; remark: listed apart in the source
[10] = system: Bacillus cereus; assay: Antimicrobial activity against Bacillus cereus ATCC 4342 selected after 20 daily cycles of drug selection followed by 5 days of nonselective growth by broth microdilution method; assay type: functional; details: ATCC 4342, 120 h
Summary of the method: as §1

[11] = system: Bacillus anthracis; assay: animal or person; details: in Mus musculus, ip; remark: listed apart in the source
[12] = system: Bacillus anthracis; assay: Antimicrobial activity against Bacillus anthracis infected mouse spore inhalation anthrax model assessed as survival rate at 50 mg/kg, iv administered as single dose treated 24 hrs postinfection; assay type: functional
[13] = species: Mus musculus; details: in vivo, ip, 1.2 mg/kg
[14] = system: Bacillus anthracis; assay: Antimicrobial activity against Bacillus anthracis infected mouse spore inhalation anthrax model assessed as survival rate at 5 mg/kg, iv administered as single dose treated 24 hrs postinfection; assay type: functional
[15] = system: Bacillus anthracis; assay: Antimicrobial activity against Bacillus anthracis infected mouse spore inhalation anthrax model assessed as survival rate at 30 mg/kg, ip every 48 hrs for 14 days treated 24 hrs postinfection; assay type: functional; details: route intraperitoneal
[16] = system: Mus musculus; assay: fAUC (0.25 to 72 hrs) in Bacillus anthracis infected mouse spore inhalation anthrax model at 32 mg/kg, iv administered as single dose; assay type: ADME, organism-based; set-up: dose 32 mg/kg, route intravenous; details: in vivo
[17] = system: Bacillus anthracis; assay: Antimicrobial activity against Bacillus anthracis infected mouse spore inhalation anthrax model assessed as bacterial load per gram of lung tissue at 10 mg/kg, ip every 48 hrs for 14 days treated 24 hrs postinfection; assay type: functional; details: route intraperitoneal
[18] = system: Bacillus anthracis; assay: Antimicrobial activity against Bacillus anthracis infected mouse spore inhalation anthrax model assessed as survival rate at 10 mg/kg, ip every 48 hrs for 14 days treated 24 hrs postinfection; assay type: functional; details: route intraperitoneal
[19] = system: Bacillus anthracis; assay: Antimicrobial activity against Bacillus anthracis infected mouse spore inhalation anthrax model assessed as survival rate at 0.1 mg/kg, ip every 48 hrs for 14 days treated 24 hrs postinfection; assay type: functional; details: route intraperitoneal
[20] = system: Mus musculus; assay: fAUC (0.25 to 72 hrs) in Bacillus anthracis infected mouse spore inhalation anthrax model at 32 mg/kg, ip administered as single dose; assay type: ADME, organism-based; set-up: dose 32 mg/kg, route intraperitoneal; details: in vivo
[21] = system: Bacillus anthracis; assay: Ratio of MIC90 for Bacillus anthracis in presence of polysorbate-80 to MIC90 for Bacillus anthracis; assay type: functional
[22] = system: Bacillus anthracis; assay: Antimicrobial activity against Bacillus anthracis infected mouse spore inhalation anthrax model assessed as bacterial load per gram of lung tissue at 0.3 mg/kg, ip every 48 hrs for 14 days treated 24 hrs postinfection; assay type: functional; details: route intraperitoneal
[23] = system: Bacillus anthracis; assay: Antimicrobial activity against Bacillus anthracis infected mouse spore inhalation anthrax model assessed as survival rate at 1 mg/kg, ip every 48 hrs for 14 days treated 24 hrs postinfection; assay type: functional; details: route intraperitoneal
[24] = system: Bacillus anthracis; assay: Antimicrobial activity against Bacillus anthracis infected mouse spore inhalation anthrax model; assay type: functional; details: inhaled or nasal
[25] = system: Bacillus anthracis; assay: Antimicrobial activity against Bacillus anthracis infected mouse spore inhalation anthrax model assessed as survival rate at 15 mg/kg, iv administered as single dose treated 24 hrs postinfection; assay type: functional
[26] = system: Bacillus anthracis; assay: Antimicrobial activity against Bacillus anthracis Ames by broth microdilution method in presence of polysorbate-80; assay type: functional
[27] = system: Bacillus anthracis; assay: Antimicrobial activity against Bacillus anthracis infected mouse spore inhalation anthrax model assessed as bacterial load per gram of lung tissue at 50 mg/kg, iv administered as single dose treated 7 days before infection; assay type: functional
[28] = system: Bacillus anthracis; assay: Antimicrobial activity against Bacillus anthracis infected mouse spore inhalation anthrax model assessed as survival rate at 10 mg/kg, ip every 48 hrs for 14 days treated 36 hrs postinfection; assay type: functional; details: route intraperitoneal
[29] = system: Bacillus anthracis; assay: Antimicrobial activity against Bacillus anthracis infected mouse spore inhalation anthrax model assessed as bacterial load per gram of lung tissue at 50 mg/kg, iv administered as single dose treated 28 days before infection; assay type: functional
[30] = system: Bacillus anthracis; assay: Antimicrobial activity against Bacillus anthracis infected mouse spore inhalation anthrax model assessed as survival rate at 50 mg/kg, iv administered as single dose treated 28 days before infection measured on 22 days postinfection; assay type: functional
[31] = system: Mus musculus; assay: Free peak concentration in Bacillus anthracis infected mouse spore inhalation anthrax model at 32 mg/kg, ip administered as single dose; assay type: ADME, organism-based; set-up: dose 32 mg/kg, route intraperitoneal; details: in vivo
[32] = system: Bacillus anthracis; assay: Antimicrobial activity against Bacillus anthracis by broth microdilution method in presence of polysorbate-80; assay type: functional
[33] = system: Bacillus anthracis; assay: Antimicrobial activity against Bacillus anthracis infected mouse spore inhalation anthrax model assessed as bacterial load per gram of lung tissue at 10 mg/kg, ip every 48 hrs for 14 days treated 36 hrs postinfection; assay type: functional; details: route intraperitoneal
[34] = system: Bacillus anthracis; assay: Antimicrobial activity against Bacillus anthracis infected mouse spore inhalation anthrax model assessed as survival rate at 50 mg/kg, iv administered as single dose treated 24 hrs before infection measured on 33 days postinfection; assay type: functional
[35] = system: Bacillus anthracis; assay: Antimicrobial activity against Bacillus anthracis infected mouse spore inhalation anthrax model assessed as bacterial load per gram of lung tissue at 10 mg/kg, ip every 48 hrs for 14 days treated 48 hrs postinfection; assay type: functional; details: route intraperitoneal
[36] = system: Bacillus anthracis; assay: Antimicrobial activity against Bacillus anthracis infected mouse spore inhalation anthrax model assessed as bacterial load per gram of lung tissue at 50 mg/kg, iv administered as single dose treated 14 days before infection; assay type: functional
[37] = system: Bacillus anthracis; assay: Antimicrobial activity against Bacillus anthracis infected mouse spore inhalation anthrax model assessed as survival rate at 50 mg/kg, iv administered as single dose treated 14 days before infection measured on 22 days postinfection; assay type: functional
[38] = system: Bacillus anthracis; assay: Antimicrobial activity against Bacillus anthracis infected mouse spore inhalation anthrax model assessed as bacterial load per gram of lung tissue at 3 mg/kg, ip every 48 hrs for 14 days treated 24 hrs postinfection; assay type: functional; details: route intraperitoneal
[39] = system: Bacillus anthracis; assay: Antimicrobial activity against Bacillus anthracis infected mouse spore inhalation anthrax model assessed as bacterial load per gram of lung tissue at 1 mg/kg, ip every 48 hrs for 14 days treated 24 hrs postinfection; assay type: functional; details: route intraperitoneal
[40] = system: Bacillus anthracis; assay: Antimicrobial activity against Bacillus anthracis infected mouse spore inhalation anthrax model assessed as survival rate at 10 mg/kg, ip every 48 hrs for 14 days treated 48 hrs postinfection; assay type: functional; details: route intraperitoneal
[41] = system: Bacillus anthracis; assay: Antimicrobial activity against Bacillus anthracis infected mouse spore inhalation anthrax model assessed as survival rate at 0.3 mg/kg, ip every 48 hrs for 14 days treated 24 hrs postinfection; assay type: functional; details: route intraperitoneal
[42] = system: Bacillus anthracis; assay: Antimicrobial activity against Bacillus anthracis infected mouse spore inhalation anthrax model assessed as survival rate at 50 mg/kg, iv administered as single dose treated 42 hrs postinfection; assay type: functional
[43] = system: Bacillus anthracis; assay: Antimicrobial activity against Bacillus anthracis infected mouse spore inhalation anthrax model assessed as bacterial load per gram of lung tissue at 50 mg/kg, iv administered as single dose treated 42 hrs postinfection; assay type: functional
[44] = system: Bacillus anthracis; assay: Antimicrobial activity against Bacillus anthracis infected mouse spore inhalation anthrax model assessed as survival rate at 3 mg/kg, ip every 48 hrs for 14 days treated 24 hrs postinfection; assay type: functional; details: route intraperitoneal
[45] = system: Bacillus anthracis; assay: Antimicrobial activity against Bacillus anthracis infected mouse spore inhalation anthrax model assessed as survival rate at 0.1 mg/kg, ip every 48 hrs for 14 days treated 24 hrs postinfection measured on day 3; assay type: functional; details: route intraperitoneal
[46] = system: Bacillus anthracis; assay: Antimicrobial activity against Bacillus anthracis infected mouse spore inhalation anthrax model assessed as bacterial load per gram of lung tissue at 5 mg/kg, iv administered as single dose treated 24 hrs postinfection; assay type: functional
[47] = system: Bacillus anthracis; assay: Antimicrobial activity against Bacillus anthracis infected mouse spore inhalation anthrax model assessed as survival rate at 50 mg/kg, iv administered as single dose treated 7 days before infection measured on 33 days postinfection; assay type: functional
[48] = system: Bacillus anthracis; assay: Antimicrobial activity against Bacillus anthracis infected mouse spore inhalation anthrax model assessed as bacterial load per gram of lung tissue at 15 mg/kg, iv administered as single dose treated 24 hrs postinfection; assay type: functional
[49] = system: Bacillus anthracis; assay: Antimicrobial activity against Bacillus anthracis infected mouse spore inhalation anthrax model assessed as bacterial load per gram of lung tissue at 50 mg/kg, iv administered as single dose treated 24 hrs before infection; assay type: functional
[50] = system: Mus musculus; assay: Free peak concentration in Bacillus anthracis infected mouse spore inhalation anthrax model at 32 mg/kg, iv administered as single dose; assay type: ADME, organism-based; set-up: dose 32 mg/kg, route intravenous; details: in vivo
[51] = system: Bacillus anthracis; assay: Antimicrobial activity against Bacillus anthracis infected mouse spore inhalation anthrax model assessed as bacterial load per gram of lung tissue at 50 mg/kg, iv administered as single dose treated 24 hrs postinfection; assay type: functional
[52] = system: Bacillus anthracis; assay: Antimicrobial activity against Bacillus anthracis infected mouse spore inhalation anthrax model assessed as bacterial load per gram of lung tissue at 30 mg/kg, ip every 48 hrs for 14 days treated 24 hrs postinfection; assay type: functional; details: route intraperitoneal

For `O=C(O)c1cn(C2CC2)c2cc(N3CCNCC3)c(F)cc2c1=O` [CIPROFLOXACIN], the survival at 30 mg/kg [1] was 70%, the log10cfu [2] was 3080 and the log10cfu [3] was 1090. The survival at 30 mg/kg [4] was 80%, the Ratio [5] was 4 and the survival at 30 mg/kg [6] was 0%. It also gave a log10cfu [7] of 2880, an MIC [8] of 0.12 µg/mL (≈ 0.362 µM) and a survival at 30 mg/kg [9] of 0%. For the same compound, the MIC [10] was 0.5 µg/mL (≈ 1.51 µM) and the survival at 30 mg/kg [11] was 90%.

`CN[C@H](CC(C)C)C(=O)N[C@H]1C(=O)N[C@@H](CC(N)=O)C(=O)N[C@H]2C(=O)N[C@H]3C(=O)N[C@H](C(=O)N[C@H](C(=O)O)c4cc(O)cc(O)c4-c4cc3ccc4O)[C@H](O[C@H]3C[C@](C)(N)[C@@H](O)[C@H](C)O3)c3ccc(c(Cl)c3)Oc3cc2cc(c3O[C@@H]2O[C@H](CO)[C@@H](O)[C@H](O)[C@H]2O[C@H]2C[C@](C)(NCc3ccc(-c4ccc(Cl)cc4)cc3)[C@@H](O)[C@H](C)O2)Oc2ccc(cc2Cl)[C@H]1O` [ORITAVANCIN] showed a survival at 50 mg/kg [12] of 100%, a fAUC [13] of 1900 ng·h/mL and a survival at 5 mg/kg [14] of 40%. The survival at 30 mg/kg [15] was 100%, the fAUC [16] was 61000 ng·h/mL and the log10cfu [17] was 35000. The Ratio [5] was 1, the survival at 10 mg/kg [18] was 100% and the survival at 0.1 mg/kg [19] was 0%. For the same compound, the fAUC [20] was 54000 ng·h/mL, the Ratio [21] was 16 and the log10cfu [22] was 28000. For the same compound, the survival at 1 mg/kg [23] was 50%, the ED50 [24] was 1.2 mg/kg and the survival at 15 mg/kg [25] was 70%. It also gave an MIC [26] of 0.015 µg/mL, a log10cfu [27] of 63000 and a survival at 10 mg/kg [28] of 90%. It also gave a log10cfu [29] of 51000, a survival at 50 mg/kg [30] of 20% and a Cmax_unbound [31] of 6100 ng/mL. For the same compound, the MIC90 [32] was 0.12 µg/mL, the log10cfu [33] was 2520 and the survival at 50 mg/kg [34] was 100%. For the same compound, the log10cfu [35] was 1680, the log10cfu [36] was 65000 and the survival at 50 mg/kg [37] was 100%. For the same compound, the MIC [8] was 0.004 µg/mL (≈ 0.00223 µM), the log10cfu [38] was 36800 and the log10cfu [39] was 29500. The MIC [10] was 0.008 µg/mL (≈ 0.00446 µM), the survival at 10 mg/kg [40] was 50% and the survival at 0.3 mg/kg [41] was 30%. It also gave a survival at 50 mg/kg [42] of 55%, a log10cfu [43] of 740 and a survival at 3 mg/kg [44] of 100%. It also gave an Activity [45] of 100%, a log10cfu [46] of 35000 and a survival at 50 mg/kg [47] of 90%. For the same compound, the log10cfu [48] was 20300, the log10cfu [49] was 1980 and the Cmax_unbound [50] was 17000 ng/mL. It also gave a log10cfu [51] of 36100 and a log10cfu [52] of 18200.
